Source: ChEMBL document CHEMBL4814000, “Discovery of β-carboline-(phenylsulfonyl)furoxan hybrids as potential anti-breast cancer agents” (Bioorg Med Chem Lett, 2021)
Each block holds one compound with its values, some of them ahead of it. Active and inactive are the calls of the source. The rule behind the calls is not given here.

Assays:
[1] = tested on: MCF7; test: Antiproliferative activity against human MCF7 cells assessed as reduction in cell viability incubated for 72 hrs by CCK-8 assay; type: functional, cell-based; conditions: MCF7, 72 h
Outline: (§1)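 CCK-8 viability assay on MCF-7 or MDA-MB-231 cells after 72 h compound exposure; IC50 taken as half inhibitory concentration, reported as mean ± SD of three independent experiments.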

[2] = tested on: MDA-MB-231; test: Antiproliferative activity against human MDA-MB-231 cells assessed as reduction in cell viability incubated for 72 hrs by CCK-8 assay; type: functional, cell-based; conditions: MDA-MB-231, 72 h; outline: as §1
[3] = Nitric oxide releasing activity assessed as amount of NO release measured up to 24 hrs by Griess assay; type: functional; conditions: time hrs <=24
Outline: (§2)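 Griess assay measuring NO released by compounds in vitro over time; values are averages of three independent experiments.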

[4] = tested on: MDA-MB-231; test: Induction of apoptosis in human MDA-MB-231 cells assessed as early apoptotic cells at 0.6 uM incubated for 72 hrs by annexin V-FITC staining based flow cytometry (reference value: 3.42%); type: functional
[5] = tested on: MDA-MB-231; test: Induction of cell cycle arrest in human MDA-MB-231 cells assessed as accumulation of cells at G2/M phase at 0.6 uM after 72 hrs by propidium iodide staining based flow cytometry (reference value: 10.90 %); type: functional
Outline: (§3)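 Cell cycle: MDA-MB-231 cells held 72 h at 0, 0.15, 0.3 or 0.6 μM, harvested, PI-stained and analysed by flow cytometry for G1, S and G2/M percentages.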

[6] = tested on: MDA-MB-231; test: Induction of cell cycle arrest in human MDA-MB-231 cells assessed as accumulation of cells at S phase at 0.15 uM after 72 hrs by propidium iodide staining based flow cytometry (reference value: 37.12 %); type: functional; outline: as §3
[7] = tested on: MDA-MB-231; test: Induction of DNA damage in human MDA-MB-231 cells assessed as increase olive tail moment measured at 0.15 to 0.6 uM after 72 hrs by neutral comet assay; type: functional, cell-based; conditions: dose 0.15-0.6 µM
Outline: (§4)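 Neutral comet assay for double-strand breaks in MDA-MB-231 cells incubated 72 h; head DNA%, tail DNA%, tail moment and Olive tail moment scored, the moments in arbitrary units; mean ± SD of three independent experiments, p < 0.05 versus control.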

[8] = tested on: MDA-MB-231; test: Induction of apoptosis in human MDA-MB-231 cells assessed as late apoptotic cells at 0.6 uM incubated for 72 hrs by annexin V-FITC staining based flow cytometry (reference value: 1.67%); type: functional
[9] = tested on: MDA-MB-231; test: Induction of apoptosis in human MDA-MB-231 cells assessed as necrotic cells at 0.3 uM incubated for 72 hrs by annexin V-FITC staining based flow cytometry (reference value: 1.05%); type: functional
[10] = tested on: MDA-MB-231; test: Induction of cell cycle arrest in human MDA-MB-231 cells assessed as accumulation of cells at S phase at 0.3 uM after 72 hrs by propidium iodide staining based flow cytometry (reference value: 37.12 %); type: functional; outline: as §3
[11] = tested on: MDA-MB-231; test: Induction of DNA damage in human MDA-MB-231 cells assessed as increase in tail DNA measured at 0.15 to 0.6 uM after 72 hrs by neutral comet assay; type: functional, cell-based; conditions: dose 0.15-0.6 µM; outline: as §4
[12] = Nitric oxide releasing activity assessed as amount of NO release measured at 3 hrs by Griess assay; type: functional; outline: as §2
[13] = tested on: MDA-MB-231; test: Induction of DNA damage in human MDA-MB-231 cells assessed as double-strand DNA breaks measured at 0.15 to 0.6 uM after 72 hrs by neutral comet assay; type: functional, cell-based; conditions: dose 0.15-0.6 µM; outline: as §4
[14] = tested on: MDA-MB-231; test: Induction of DNA damage in human MDA-MB-231 cells assessed as reduction in head DNA measured at 0.15 to 0.6 uM after 72 hrs by neutral comet assay; type: functional, cell-based; conditions: dose 0.15-0.6 µM; outline: as §4
[15] = tested on: MDA-MB-231; test: Induction of cell cycle arrest in human MDA-MB-231 cells assessed as accumulation of cells at S phase at 0.6 uM after 72 hrs by propidium iodide staining based flow cytometry (reference value: 37.12 %); type: functional; outline: as §3
[16] = tested on: MDA-MB-231; test: Induction of apoptosis in human MDA-MB-231 cells assessed as late apoptotic cells at 0.3 uM incubated for 72 hrs by annexin V-FITC staining based flow cytometry (reference value: 1.67%); type: functional
[17] = tested on: MDA-MB-231; test: Induction of DNA damage in human MDA-MB-231 cells assessed as increase in tail moment measured at 0.15 to 0.6 uM after 72 hrs by neutral comet assay; type: functional, cell-based; conditions: dose 0.15-0.6 µM; outline: as §4
[18] = tested on: MDA-MB-231; test: Inhibition of cell adhesion in human MDA-MB-231 cells measured for 24 hrs by phase-contrast microscope method; type: functional, cell-based; conditions: dose 0.15-0.6 µM
Outline: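 Adhesion: MDA-MB-231 cells incubated with 0, 0.15, 0.3 or 0.6 μM, non-adherent cells washed off with PBS, attached cells counted by phase contrast microscopy; mean ± SD of three independent experiments.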

[19] = tested on: MDA-MB-231; test: Induction of cell cycle arrest in human MDA-MB-231 cells assessed as accumulation of cells at G1 phase at 0.3 uM after 72 hrs by propidium iodide staining based flow cytometry (reference value: 51.97 %); type: functional; outline: as §3
[20] = tested on: MDA-MB-231; test: Induction of cell cycle arrest in human MDA-MB-231 cells assessed as accumulation of cells at G2/M phase at 0.15 uM after 72 hrs by propidium iodide staining based flow cytometry (reference value: 10.90 %); type: functional; outline: as §3
[21] = tested on: MDA-MB-231; test: Antiinvasive activity against human MDA-MB-231 cells assessed as reduction in invasion incubated for 24 hrs by crystal violet staining based transwell assay; type: functional, cell-based; conditions: dose microM <=0.6, time 24.0 hrs
Outline: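 Transwell: MDA-MB-231 cells seeded in chambers with 0, 0.15, 0.3 or 0.6 μM for 24 h; cells crossing stained with crystal violet, imaged and counted; mean ± SD of three independent experiments.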

[22] = tested on: MDA-MB-231; test: Induction of apoptosis in human MDA-MB-231 cells assessed as viable cells at 0.3 uM incubated for 72 hrs by annexin V-FITC staining based flow cytometry (reference value: 93.86%); type: functional; conditions: read-out: Activity
[23] = tested on: MDA-MB-231; test: Induction of apoptosis in human MDA-MB-231 cells assessed as early apoptotic cells at 0.3 uM incubated for 72 hrs by annexin V-FITC staining based flow cytometry (reference value: 3.42%); type: functional
[24] = tested on: MDA-MB-231; test: Induction of apoptosis in human MDA-MB-231 cells assessed as viable cells at 0.15 uM incubated for 72 hrs by annexin V-FITC staining based flow cytometry (reference value: 93.86%); type: functional; conditions: read-out: Activity
[25] = tested on: MDA-MB-231; test: Induction of cell cycle arrest in human MDA-MB-231 cells assessed as accumulation of cells at G2/M phase at 0.3 uM after 72 hrs by propidium iodide staining based flow cytometry (reference value: 10.90 %); type: functional; outline: as §3
[26] = tested on: MDA-MB-231; test: Induction of cell cycle arrest in human MDA-MB-231 cells assessed as accumulation of cells at G1 phase at 0.6 uM after 72 hrs by propidium iodide staining based flow cytometry (reference value: 51.97 %); type: functional; outline: as §3
[27] = tested on: MDA-MB-231; test: Induction of apoptosis in human MDA-MB-231 cells assessed as viable cells at 0.6 uM incubated for 72 hrs by annexin V-FITC staining based flow cytometry (reference value: 93.86%); type: functional; conditions: read-out: Activity
[28] = tested on: MDA-MB-231; test: Induction of cell cycle arrest in human MDA-MB-231 cells assessed as accumulation of cells at G1 phase at 0.15 uM after 72 hrs by propidium iodide staining based flow cytometry (reference value: 51.97 %); type: functional; outline: as §3
[29] = tested on: MDA-MB-231; test: Inhibition of cell migration in human MDA-MB-231 cells assessed as inhibition of wound healing rate measured for 24 hrs by phase contrast microscopy; type: functional, cell-based
Outline: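 Wound-healing: scratches made with pipette tips across MDA-MB-231 monolayers, then 24 h incubation at 0, 0.15, 0.3 or 0.6 μM; closure imaged by phase contrast microscopy and expressed as wound-healing rate; mean ± SD of three independent experiments.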

[30] = tested on: MDA-MB-231; test: Induction of apoptosis in human MDA-MB-231 cells assessed as early apoptotic cells at 0.15 uM incubated for 72 hrs by annexin V-FITC staining based flow cytometry (reference value: 3.42%); type: functional
[31] = tested on: MDA-MB-231; test: Induction of ROS generation in human MDA-MB-231 cells at 0.6 uM incubated for 72 hrs by DCFH-DA staining-based flow cytometric analysis (reference value: 3.04 %); type: functional
Outline: (§5)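 MDA-MB-231 cells exposed 72 h, then loaded with DCFH-DA and read on a FACScan flow cytometer as percent DCFH-DA-positive cells against DMSO-treated control; mean ± SD of three independent experiments.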

[32] = tested on: MDA-MB-231; test: Induction of apoptosis in human MDA-MB-231 cells assessed as late apoptotic cells at 0.15 uM incubated for 72 hrs by annexin V-FITC staining based flow cytometry (reference value: 1.67%); type: functional
[33] = tested on: MDA-MB-231; test: Induction of apoptosis in human MDA-MB-231 cells assessed as necrotic cells at 0.6 uM incubated for 72 hrs by annexin V-FITC staining based flow cytometry (reference value: 1.05%); type: functional
[34] = tested on: MDA-MB-231; test: Induction of apoptosis in human MDA-MB-231 cells assessed as necrotic cells at 0.15 uM incubated for 72 hrs by annexin V-FITC staining based flow cytometry (reference value: 1.05%); type: functional
[35] = tested on: MDA-MB-231; test: Induction of ROS generation in human MDA-MB-231 cells incubated for 72 hrs by DCFH-DA staining-based flow cytometric analysis relative to control; type: functional, cell-based; conditions: dose microM <=0.6, time 72.0 hrs; outline: as §5

IC50 [1]: 4800 nM
IC50 [2]: 3590 nM
Compound: COc1ccc(-c2nc(C(=O)OCCOc3no[n+]([O-])c3S(=O)(=O)c3ccccc3)cc3c2[nH]c2ccccc23)cc1
Activity [3]: Active

IC50 [1]: 1330 nM
IC50 [2]: 920 nM
Compound: COc1ccc(-c2nc(C(=O)N3CCN(CCOc4no[n+]([O-])c4S(=O)(=O)c4ccccc4)CC3)cc3c2[nH]c2ccccc23)cc1
Activity [3]: Active

IC50 [1]: 5360 nM
IC50 [2]: 2980 nM
Compound: COc1ccc(-c2nc(C(=O)OCCCCCCOc3no[n+]([O-])c3S(=O)(=O)c3ccccc3)cc3c2[nH]c2ccccc23)cc1
Activity [3]: Active

IC50 [1]: 890 nM
IC50 [2]: 620 nM
Compound: COc1ccc(-c2nc(C(=O)NCCCOc3no[n+]([O-])c3S(=O)(=O)c3ccccc3)cc3c2[nH]c2ccccc23)cc1
Activity [4]: 29.88%
Activity [5]: 23.54%
Activity [6]: 35.82%
Activity [7]: Active
Activity [8]: 24.3%
Activity [9]: 3.7%
Activity [10]: 37.2%
Activity [11]: Active
Activity [12]: 65 µM/L
Activity [13]: Active
Activity [14]: Active
Activity [15]: 35.87%
Activity [16]: 9.92%
Activity [17]: Active
inhibition [18]: Dose-Dependent Effect
Activity [19]: 42.88%
Activity [20]: 13.64%
Activity [21]: Active
viability at 0.3 µM [22]: 72.3%
Activity [23]: 14.07%
viability at 0.15 µM [24]: 83.6%
Activity [25]: 19.92%
Activity [26]: 40.59%
viability at 0.6 µM [27]: 44.2%
Activity [28]: 50.54%
inhibition [29]: Dose-Dependent Effect
Activity [30]: 8.28%
Activity [31]: 51.62%
Activity [32]: 4.39%
Activity [33]: 1.61%
Activity [3]: Active
Activity [34]: 3.68%
Activity [35]: Dose-Dependent Effect
